Assay results: PMC9119696 (Nature chemical biology, 2021)
Where “and” joins values, the source holds several entries; their conditions need not be identical. Identical values can stand only once.

Tests used:
[1] = tested on: 275 human cancer cell lines; experiment: PRISM cancer cell viability screening; format: cell-based; settings: 5-day treatment, 275 cell lines
Method in brief: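 Pooled, 24-nucleotide-barcoded cancer cell lines (275 in total) exposed to test compound for 5 days. Eight-point curve in fourfold dilutions from a top concentration of 20 µM.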

[2] = tested on: radioresistant HeLa cells; experiment: Radiosensitization AlamarBlue viability assay; format: cell-based; settings: 7.5 Gy IR
Method in brief: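 HeLa cells seeded at 200 per well. Treated with compound 16 h later, then given 7.5 Gy X-ray 1 h after treatment. AlamarBlue (10% final) added 3 days post-irradiation. Absorbance read at 570 nm, 600 nm reference, 4 days post-irradiation. Background taken from cell-free wells; % survival set against DMSO-treated, nonirradiated controls.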

NBL-S = experiment: 2D growth over time viability; format: cell-based; settings: 2.5 μM after 8 days
Method in brief: (§1)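 Cells seeded at 500 per well (PATU-8988T: 100 per well) and dosed with test compound or DMSO the next day. Kept at 37 °C, 5% CO2, with medium and compound renewed every 48 h. One plate per time point (days 0, 2, 4, 6, 8); the day 0 plate was read before dosing. Viability measured by CellTiter-Glo luminescence.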

PATU-8988T Pin1 KO cells = experiment: 3D Matrigel dome antiproliferative assay; format: cell-based; settings: 1 μM, 9-day treatment
Method in brief: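 1,000 cells per Matrigel dome, one dome per well, left 15 min at 37 °C to solidify. Medium with test compound renewed every 3 days. After 9 days, 3D CellTiter-Glo was added and the plate shaken 1 h at room temperature before reading luminescence. n = 9 biological replicates per condition.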

Pin1 Cys113 = experiment: rdTOP-ABPP chemoproteomic cysteine profiling; format: cell-based; settings: MDA-MB-231 cells, 5 μM, 2 h
Method in brief: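 MDA-MB-231 cells at 70% confluence treated 2 h with DMSO or 5 µM compound in serum-free medium. Lysed by sonication in PBS/0.1% Triton X-100; spun 100,000g, 30 min. Proteome (2 mg ml-1) labelled with 100 µM iodoacetamide-alkyne, 1 h RT. Clicked 1 h to biotin-acid-N3 (CuSO4/TBTA/TCEP). LC-MS/MS with cysteine modification +322.23688 Da; light/heavy ratios quantified.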

Thiol reactivity assay = format: physicochemical; settings: compared with 2; reactivity varied by an order of magnitude
PATU-8988T cells [3] = experiment: Apoptosis analysis; format: cell-based
Method in brief: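 PATU-8988T cells treated in triplicate for 6 days with DMSO (0.1%), test compound (1.0 or 2.5 µM) or a non-covalent analogue (2.5 µM), with medium replaced on day 3. Staurosporine (1 µM, 4 h) served as positive control. Cleaved caspase 3 and Pin1 assessed by Western blot. AnnexinV-FITC/7-AAD FACS scored live, early and late apoptotic cells; mean with SD, n=3.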

[4] = tested on: transplanted neuroblastoma cells in zebrafish embryos; experiment: Zebrafish neuroblastoma allograft transplant model; format: in vivo; settings: 100 μM in fish water, 5 days
Method in brief: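 Neuroblastoma cells obtained by dicing 4-month-old Tg(dβh:MYCN;dβh:EGFP) fish in PBS and transplanted into embryos. Live fish imaged under identical conditions. Tumour burden quantified as the area of EGFP-fluorescent tumour mass.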

[5] = tested on: IRAK1 Thr209 phosphorylation; experiment: IRAK1 Thr209 phosphorylation immunoblot; format: cell-based; settings: HeLa, 24 h post-IR
[6] = Mouse pharmacokinetic profiling; format: in vivo; settings: oral 10 mg kg^–1, three mice
NGP = experiment: 2D growth over time viability; format: cell-based; settings: 2.5 μM after 8 days
Method in brief: as §1

[7] = tested on: PINN1, the worm Pin1 homolog; settings: cited from earlier work
c-Myc protein levels = experiment: c-Myc protein level immunoblot; format: cell-based
[8] = tested on: KPC mouse-derived pancreatic cancer cells in B6 mice; experiment: KPC orthotopic pancreatic cancer mouse model; format: in vivo; settings: for survival: n = 8
Method in brief: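 Pancreatic cancer cells from a KPC mouse (Pdx1-Cre, lsl-KrasG12D/+, lsl-tp53R172H/+) transplanted orthotopically into the pancreatic tail of B6 mice. Daily IP dosing with vehicle or test compound at 20 or 40 mg kg-1 began one week later. Mice were euthanised when the largest control tumour reached 2 cm in length, and tumours were collected and measured.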

[9] = tested on: Myc transcriptional activity in HEK293 cells; experiment: Myc luciferase reporter assay; format: cell-based; settings: 2 μM, 48 h, cotransfected Pin1
Method in brief: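 HEK293 cells (DMEM, 10% FBS, 2.5 mM L-glutamine, nonessential amino acids) grown in six-well plates to 80% confluence. Lipofected with 4× E-box-luciferase and Pin1-Flag plasmids plus β-galactosidase as internal control. Compound added at transfection; cells harvested 48 h later. Cells lysed, sonicated and cleared before luciferase read-out.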

[10] = Hepatic microsome stability; format: in vitro ADME, mouse; settings: 1 μM, 1 mg ml^−1 microsomes, NADPH
Method in brief: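 Test compound (1 µM) incubated with hepatic microsomes (1 mg ml-1) in 100 mM KPi, pH 7.4. Reaction started by adding 1 mM NADPH.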

PATU-8988T cells [11] = experiment: Cell cycle analysis; format: cell-based; settings: 2.5 μM, 4 days
Method in brief: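 PATU-8988T cells treated 4 days with DMSO (0.1%), test compound or a non-covalent analogue (each 2.5 µM), with medium replaced on day 3; run in triplicate or more. Pulsed with 10 µM BrdU for 1 h, then fixed in 70% ethanol and denatured in 2 M HCl/0.5% Triton X-100 (30 min, RT). Neutralised with 0.1 M Na2B4O7 pH 8.5 and stained overnight at 4 °C with anti-BrdU-FITC. Counterstained with propidium iodide plus RNase A (each 50 µg ml-1) and analysed by FACS.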

[12] = Acute toxicity model in mice; format: in vivo; settings: daily 10, 20 or 40 mg kg^–1 IP for 2 weeks
Method in brief: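 Mice, 3 per arm, 14 days: vehicle; 10 mg kg-1 once daily; 20 mg kg-1 every other day; 40 mg kg-1 once daily; 40 mg kg-1 every other day. Given by IP injection in 5% N-methylpyrrolidone, 5% solutol, 20% DMSO. Adverse effects and weight recorded; postmortem examination.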

## CC(C)(C)CN(C(=O)CCl)C1CCS(=O)(=O)C1 (centres unmarked) [Sulfopin]
[1]
  antiproliferative activity (PRISM): limited to no antiproliferative activity
  number of cell lines with EC50 <3 μM: nine
[2]
  resensitization to irradiation: significantly resensitized them to irradiation in a dose-dependent manner
NBL-S
  antiproliferative effect (growth over time): significant viability effects
PATU-8988T Pin1 KO cells
  antiproliferative activity in 3D Matrigel domes: no effects observed
Pin1 Cys113
  competition ratio R, Pin1 Cys113: 15
Pin1 Cys113; 2,134 peptides
  competition ratio R, all other identified cysteines: < 2.5
Thiol reactivity assay
  thiol reactivity: dramatically less reactive
PATU-8988T cells [3]; 5 or 6 days, 1 μM, 2.5 μM, Western blot
  Pin1 protein levels: Pin1 levels were not changed
PATU-8988T cells [3]; treatments of up to 6 days, 1 and 2.5 μM
  induction of apoptosis: does not induce apoptosis
[4]
  eGFP-labeled tumor mass size: decreased in size
[5]
  concentration decreasing IRAK1 Thr209 phosphorylation: ≤ 100 nM
[6]
  oral bioavailability (F%): 30%
[6]; read-out: average cmax (peak concentration)
  Cmax: 11.5 µM
NGP
  antiproliferative effect (growth over time): significant viability effects
[7]
  inhibition of PINN1 in Caenorhabditis elegans: inhibited PINN1
c-Myc protein levels
  c-Myc protein levels: increased c-Myc protein levels
[8]; 20 mg kg^−1 daily
  survival: 37.5 days
[8]; 40 mg kg^−1 daily IP, 27 days, n = 4
  average tumor volume: 1,210.91 cm^3
[8]; 40 mg kg^−1 daily
  survival: 48.125 days
[8]; 40 mg kg^−1 versus control
  average increase in survival: 18.125 days and 18 days
[9]
  relative luciferase activity (Myc reporter): significant reduction in relative luciferase activity
[10]
  half-life in mouse hepatic microsomes: 41 min
PATU-8988T cells [11]
  cells in G1 phase: increased the number of cells found in G1 phase
  cells in S phase: reduced the percentage of cells in S phase
[12]
  adverse effects, weight loss: No adverse effects or weight loss were recorded
